Bioassay records from PubChem BioAssay.
Rows were chosen to be rich in hits. Some 3.7% of all compounds tested hit in one or more screens of this group.
hERG rescue: compounds protecting human hERG from proarrhythmic drug block. activation (rescue from dofetilide block), less the hit threshold, % at 10 µM. CHO-hERG, FluxOR thallium flux, dofetilide IC70 present. actives 0.51% (n = 310,000). AID 1511;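 active means activation above the mean of controls blocked by dofetilide plus 5 SD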;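 further: thallium influx through hERG after potassium depolarization seen as dye fluorescence rise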
KCNQ1 inh: inhibitors of human KCNQ1 potassium channel; actives 1.3% (n = 310,000); P51787; CHO-K1 KCNQ1, FluxOR thallium flux fluorescence; active compounds read high; B-score at 10 µM;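 active means compounds whose thallium flux B-score, printed positive for inhibition, exceeds three library SD while starting fluorescence stays within three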;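 further: channel opened by potassium depolarization with thallium stimulus after 20 min compound exposure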
KCNK9 block: blocks the human KCNK9 two-pore domain potassium channel; HEK293 KCNK9, FluxOR thallium flux fluorescence; active compounds read low; Q9NPC2; B-score at 10 µM; actives 1.2% (n = 310,000);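 active means ratio B-score over 3 SD below the library mean, with starting fluorescence within 5 SD of its mean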;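 further: negative B-score means less thallium flux so channel inhibition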
Target sequence (Q9NPC2 whole entry, looked up, the tested form may be a part): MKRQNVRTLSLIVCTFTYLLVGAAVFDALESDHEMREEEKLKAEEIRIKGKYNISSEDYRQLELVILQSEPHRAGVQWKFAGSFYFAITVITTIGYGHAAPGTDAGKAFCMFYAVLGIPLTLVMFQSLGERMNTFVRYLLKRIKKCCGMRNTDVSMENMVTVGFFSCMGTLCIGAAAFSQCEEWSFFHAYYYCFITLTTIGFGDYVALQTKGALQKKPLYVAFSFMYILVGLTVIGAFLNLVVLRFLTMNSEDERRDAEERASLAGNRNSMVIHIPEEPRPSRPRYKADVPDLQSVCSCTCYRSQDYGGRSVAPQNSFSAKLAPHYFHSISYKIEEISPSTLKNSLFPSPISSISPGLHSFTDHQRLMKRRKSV
Kir21 block: inhibitors of mouse Kir2.1 inward-rectifier potassium channel. actives 0.85% (n = 310,000). B-score at 10 µM. HEK293-Kir2.1, FluxOR thallium flux fluorescence; active compounds read low;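 active means fluorescence ratio B-score at or below minus 3 SD of library scores, with starting-brightness B-score within 2 SD, cut at about -4.2 in these data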;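 further: channel flux triggered by added potassium and thallium sulfate stimulus; B-score of peak minus minimum fluorescence over baseline after thallium stimulus; more negative B-score means stronger Kir2.1 block with less thallium influx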
KCNK3 block: human KCNK3 channel inhibition, primary screen. actives 0.84% (n = 340,000). AID 602410. B-score at 10 µM. CHO-KCNK3 thallium flux, FluxOR fluorescence; active compounds read low. O14649;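 active means B-score under library mean minus 4 SD, starting fluorescence ratio at most library mean plus 5 SD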;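 further: more negative B-score means stronger inhibition of thallium flux through KCNK3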
KCNQ1 pot: potentiates or activates the human KCNQ1 potassium channel. P51787. B-score at 10 µM. AID 2648. actives 0.35% (n = 310,000). CHO-K1 KCNQ1, thallium flux FluxOR fluorescence; active compounds read high;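 active means fluorescence ratio B-score, a plate-corrected score, at least three library SD, with initial intensity B-score within 5 SD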
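Test system: CHO-K1 cells stably expressing KCNQ1 / Medium: assay buffer / Also added: depolarizing K+/Tl+ stimulus, K2SO4 and Tl2SO4 each 12.5 mM in 5x stock / Incubation: 90 min dye loading and 20 min compound exposure, both at room temperature / Signal: thallium influx via FluxOR fluorescence, kinetic imaging / Evaluation: B score of baseline-normalized fluorescence ratio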
* = called active by the depositor; i = inactive; / = no result shown.

SMILES	hERG rescue	KCNQ1 inh	KCNK9 block	Kir21 block	KCNK3 block	KCNQ1 pot
CC(C)(C)c1ccc(C(=O)NC(=S)NNC(=O)c2cccs2)cc1	-9.0	i	i	0.83	i	12*
Cc1ccc(COc2ccc(CNCCCN3CCCCCC3=O)cc2)cc1	-14.4	i	i	-5.07*	i	i
O=C(COC(=O)Cc1ccc(Cl)cc1)NCc1ccco1	/	/	/	/	i	/
CC1(C)Cc2c(C#N)c(SCCO)nc(N3CCOCC3)c2CO1	-10.6	i	i	0.22	i	i
COc1ccc(N(CC(=O)NC2CCCCC2)C(=O)CCC(=O)Nc2nc(C)cs2)cc1	-8.8	i	i	1.56	i	i
CCC(=O)OCc1c(C(F)(F)F)nn(C)c1Sc1ccc(Cl)cc1	-18.6	i	i	-4.91*	i	i
C/C(=N\NC(=O)COc1ccc(C)cc1C(C)C)c1ccc(-n2ccnc2)cc1	5.6*	i	i	-0.01	i	i
N#Cc1nc(-c2ccccc2)oc1NCc1ccco1	-5.0	i	i	1.92	i	i
N#Cc1cccc(NC(=O)c2nc(-c3ccccc3)n(-c3ccccc3)n2)c1	7.1*	i	i	0.72	i	i
CCCCOc1cc(=O)[nH]c(=O)[nH]1	4.7*	i	i	2.03	i	i
O=C1CCCN1CCCNS(=O)(=O)c1cccc(F)c1	4.9*	i	i	-1.34	i	i
CCOCCn1c(=NC(=O)CSCC(=O)Nc2cc(C)on2)sc2cc(OC)ccc21	-4.8	i	i	-0.76	i	i
CC(C)c1ccc2c(c1)CCC1C(C)(CN)CCCC21C (configuration not stated)	-12.0	9*	i	-6.14*	i	i
COc1cccc(C2/C(=C(/O)c3ccc4c(c3)OCO4)C(=O)C(=O)N2CCN2CCOCC2)c1 (configuration not stated)	-0.5	i	i	0.02	i	i
N#CCCn1cc(C(=O)CN2C(=O)NC3(CCCCCC3)C2=O)c2ccccc21	/	/	/	/	i	/
C=C(C)CC1(NC(C)c2ccccc2)CCCCC1 (configuration not stated)	-12.2	i	i	-4.91*	i	i
COc1cccc(C(=O)Nc2cc(C)c3c(=O)oc4ccccc4c3n2)c1	-7.2	i	-10.6*	-1.48	-9.99*	i
Cc1ccc(NC(=O)CCNC(=O)c2ccco2)cc1Cl	-3.1	i	i	-1.37	i	i
CC(C)c1nc2n[nH]c(N)c2c2c1CCCC2	2.2	i	i	-6.8*	i	i
CC(C)(C)c1ccc(OCc2ccc(C(=O)N/N=C/c3ccc([N+](=O)[O-])cc3)o2)cc1	-15.1	7*	i	-1.35	i	i
COc1ccc(/C=C/C(=O)OCC(=O)NC2CCCC2)cc1OC	/	/	/	/	i	/
Cc1ccc(NC(=S)Nc2cccc3ccccc23)cc1	-6.0	i	i	-1.08	i	i
O=C(COC(=O)C12CC3CC(CC(C3)C1)C2)NCCCc1ccccc1	-5.4	i	i	-0.65	i	23*
O=C(NN=Cc1c(F)c(F)c(F)c(F)c1F)c1ccc(NS(=O)(=O)c2cccs2)cc1	/	/	/	/	i	/
Nc1nc(Nc2ccc(Cl)cc2)nc2ccccc12	-25.6	i	i	-13.6*	i	i
SMILES	hERG rescue	KCNQ1 inh	KCNK9 block	Kir21 block	KCNK3 block	KCNQ1 pot
Cn1c(/C=C/c2cccc([N+](=O)[O-])c2)c([N+](=O)[O-])c(=O)n(C)c1=O	-3.1	i	i	0.89	i	i
Cc1cc(C)cc(NC(=S)N2CCN(c3ncc(C(F)(F)F)cc3Cl)CC2)c1	-7.9	i	i	-0.31	i	i
CCn1c(SCC(=O)Nc2nc3ccc(C)cc3s2)nc2c(c1=O)SC(C)C2 (configuration not stated)	-8.9	i	i	-0.06	-11*	i
CC(C)(C)c1cc(N/C=C\c2nnnn2-c2ccc(Br)cc2)no1	7.3*	i	i	-0.01	i	i
CC(C)OC(=O)/C(=C\c1ccc2c(c1)c1ccccc1n2C)NC(=O)c1ccccc1	-7.5	i	-7.93*	-1.53	i	i
COc1ccc(CCC(C)NCc2ccc(F)cc2)cc1 (configuration not stated)	-5.9	i	i	-6.1*	i	i
CCCOc1ccc(C(=O)NC(=S)NNC(=O)c2c(-c3ccccc3)noc2C)cc1	-12.3	i	i	1.31	i	15*
CCOc1cc(CNC2CCCC2)cc(Cl)c1OCc1ccc(F)cc1	-14.7	i	i	-11.1*	i	i
COc1ccccc1CCNCc1ccc(OC)c(OCc2ccccc2)c1	-24.3	i	i	-8.5*	i	i
N=c1c2c(-c3ccccc3)c(-c3ccccc3)n(Cc3ccco3)c2ncn1CCCn1ccnc1	-15.7	i	i	-7.65*	i	i
O=c1ccc(-c2ccc(S(=O)(=O)N3CCCCC3)o2)n[nH]1	-5.9	i	i	0.12	i	i
Cc1ccc(OCCNC(=O)c2cc(C(=O)NCCOc3ccc(C)cc3)cc([N+](=O)[O-])c2)cc1	-3.5	10*	i	1.59	i	i
O=[N+]([O-])c1ccc(N=Nc2c(Cl)cc(O)cc2Cl)cc1	-23.3	8*	i	-6.9*	i	i
Cc1cc(C)n2c(SCC(=O)Nc3ccc(F)cc3)nnc2n1	-5.6	i	i	-0.04	i	i
Nc1c(-c2ccccc2)sc2ccc3ccccc3[n+]12	-6.2	i	i	0.57	i	i
CCC(C)(C)c1nnc(NC(=O)CCC2CCCCC2)s1	-7.5	i	i	-0.59	i	i
CCOC(=O)CCNC(=O)N1CCCC(C(=O)c2cc(C)c(OC)c(C)c2)C1 (configuration not stated)	-8.9	i	i	1.75	i	i
CCc1noc(C)c1C(=O)Nc1nc(-c2cc(OC)ccc2OC)cs1	-15.8	i	i	1.65	i	i
CCCC(=O)Nc1cccc(NC(=O)c2ccc(C)c([N+](=O)[O-])c2)c1	-13.8	i	i	-4.82*	i	i
O=C(c1ccc(OC2CCN(Cc3ccccn3)CC2)cc1)N1CCCC(O)C1 (configuration not stated)	-6.4	i	i	-1.27	i	i
